Assay results published in ChEMBL document CHEMBL4715759, “Synthesis, biological evaluation and molecular modeling study of thiadiazolo[3,2-a][1,3]diazepine analogues of HIE-124 as a new class of short acting hypnotics” (Eur J Med Chem, 2016).
Active and inactive are the calls of the source. No cut-off for these calls is given here.

Experiments:
Mus musculus [1] = assay: Hypnotic activity in mouse assessed as duration of sleep time at 0.8 mmol/Kg, ip by righting reflex; type: functional
In short: (§1)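 Mice were first checked for an intact righting reflex. Single i.p. doses of 0.2–2 mmol/kg were given in DMSO (up to 1 ml/kg), or as a 0.25% aqueous carboxymethylcellulose suspension (up to 10 ml/kg) for larger doses, with vehicle controls. Each mouse was placed under a 30-cm glass funnel and monitored visually and by video. Onset of sleep was timed. Duration ended at regain of the righting reflex 3 times within 1 min. Minimal effective dose recorded; n=6.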

Mus musculus [2] = assay: Hypnotic activity in mouse assessed as onset of sleep time at 0.8 mmol/Kg, ip by righting reflex; type: functional; in short: as §1
[3] = Therapeutic Index, ratio of LD50 of Toxicity in iv dosed mouse to minimum effective hypnotic dose in mouse; type: organism-based; conditions: in vivo, read-out: TI
Mus musculus [4] = assay: Hypnotic activity in mouse assessed as duration of sleep time at 0.03 mmol/Kg, ip in presence of 0.06 mmole/kg thiopenetal by righting reflex; type: functional
In short: (§2)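 Mice received a test compound (0.03–0.06 mmol/kg) together with thiopental sodium (0.06 mmol/kg), both i.p. Vehicle was DMSO (up to 1 ml/kg), or 0.25% aqueous sodium carboxymethylcellulose suspension for larger doses (up to 10 ml/kg). Each mouse was kept under a 30-cm glass funnel and watched visually and on video. Sleep onset was timed. Duration ended when the righting reflex was regained 3 times within one minute. n=6.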

Mus musculus [5] = assay: Hypnotic activity in mouse assessed as duration of sleep time at 0.4 mmol/Kg, ip by righting reflex; type: functional; in short: as §1
Mus musculus [6] = assay: Hypnotic activity in mouse assessed as onset of sleep time at 0.03 mmol/Kg, ip in presence of 0.06 mmole/kg thiopenetal by righting reflex; type: functional; in short: as §2
Mus musculus [7] = assay: Hypnotic activity in mouse assessed as onset of sleep time at 0.4 mmol/Kg, ip by righting reflex; type: functional; in short: as §1
Mus musculus [8] = assay: Hypnotic activity in mouse assessed as duration of sleep time at 0.06 mmol/Kg, ip in presence of 0.06 mmole/kg thiopenetal by righting reflex; type: functional; in short: as §2
Mus musculus [9] = assay: Hypnotic activity in mouse assessed as duration of sleep time at 0.05 mmol/Kg, ip in presence of 0.06 mmole/kg thiopenetal by righting reflex; type: functional; in short: as §2
Mus musculus [10] = assay: Hypnotic activity in mouse assessed as onset of sleep time at 0.06 mmol/Kg, ip in presence of 0.06 mmole/kg thiopenetal by righting reflex; type: functional; in short: as §2
Mus musculus [11] = assay: Hypnotic activity in mouse assessed as onset of sleep time at 0.05 mmol/Kg, ip in presence of 0.06 mmole/kg thiopenetal by righting reflex; type: functional; in short: as §2
Mus musculus [12] = assay: Hypnotic activity in mouse assessed as duration of sleep time at 1.6 mmol/Kg, ip by righting reflex; type: functional, organism-based; in short: as §1
Mus musculus [13] = assay: Hypnotic activity in mouse assessed as onset of sleep time at 1.6 mmol/Kg, ip by righting reflex; type: functional; in short: as §1
Mus musculus [14] = assay: Hypnotic activity in mouse assessed as duration of sleep time at 1 mmol/Kg, ip by righting reflex; type: functional; in short: as §1
Mus musculus [15] = assay: Hypnotic activity in mouse assessed as onset of sleep time at 1 mmol/Kg, ip by righting reflex; type: functional; in short: as §1
Mus musculus [16] = assay: Hypnotic activity in mouse assessed as duration of sleep time at 0.2 mmol/Kg, ip by righting reflex; type: functional
In short: (§3)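 Mice screened for intact righting reflex, then dosed i.p. (0.2–2 mmol/kg range; DMSO up to 1 ml/kg, or larger doses suspended in 0.25% aqueous Na-CMC up to 10 ml/kg). Each mouse was held under a 30-cm glass funnel and monitored visually and by video. Onset was recorded at loss of righting reflex. Sleep ended when the reflex was regained 3 times within one minute. n=6.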

Mus musculus [17] = assay: Hypnotic activity in mouse assessed as onset of sleep time at 0.2 mmol/Kg, ip by righting reflex; type: functional; in short: as §3

Compound: O=C1CCCN2N=C(C(F)(F)F)SC2=N1
- Time (Mus musculus [1]): 14 min
- Time (Mus musculus [2]): 14 min
- selectivity ratio [3]: 3.32

Compound: O=C1CCCN2N=C(c3ccc(Br)cc3)SC2=N1
- Time (Mus musculus [4]): 75 min
- Activity (Mus musculus [5]): inactive
- Time (Mus musculus [6]): 3.1 min
- Time (Mus musculus [7]): 43.4 min
- selectivity ratio [3]: 1.5

Compound: O=C1CCCN2N=C(c3ccccc3)SC2=N1
- Time (Mus musculus [8]): 62.5 min
- Time (Mus musculus [9]): 5 min
- Time (Mus musculus [5]): 94.8 min
- Time (Mus musculus [10]): 7.5 min
- Time (Mus musculus [11]): 15 min
- Time (Mus musculus [7]): 6.4 min
- selectivity ratio [3]: 6.62

Compound: Cc1ccc(C2=NN3CCCC(=O)N=C3S2)cc1
- Activity (Mus musculus [12]): inactive
- Time (Mus musculus [13]): 20 min
- selectivity ratio [3]: 1.25

Compound: CC1=NN2CCCC(=O)N=C2S1
- Time (Mus musculus [14]): 6 min
- Time (Mus musculus [15]): 25 min
- selectivity ratio [3]: 3.55

Compound: CCCC(C)C1(CC)C(=O)[N-]C(=S)NC1=O.[Na+] (centres undefined) [THIOPENTAL SODIUM]
- Time (Mus musculus [16]): 45 min
- Time (Mus musculus [17]): 2 min
- selectivity ratio [3]: 6.1
